NALP1 inh: NALP1 inflammasome inhibitors in reconstituted yeast, colorimetric, S. cerevisiae, triplicate retest. S. cerevisiae NALP1/ASC/caspase-1 growth, X-gal OD620, 72 h. AID 2071, 2009. inhibition, % at 10 µM. actives 0.61% (n = 280,000); in the data active means inhibition mostly above about 24%, no sharp cut-off; inactive means mostly below about 32%
Pemphigus Ab inh: inhibitors of pemphigus antibody binding to DSG3, primary screen, biochemical, bead-based, flow cytometry, scFv-GFP; Desmoglein-3 (Homo sapiens), P32926; DSG3-coupled beads, scFv-anti-DSG3-GFP binding; active compounds read low; binding (percent of control), % at 10 µM; actives 0.48% (n = 310,000); AID 588358, 2011;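 active means binding more than 3 SD below its plate's average and above zero; inconclusive means below that plate limit but binding exactly zero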;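 further: hits lower antibody fragment binding to DSG3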
Target sequence (P32926 whole entry, looked up, the tested form may be a part): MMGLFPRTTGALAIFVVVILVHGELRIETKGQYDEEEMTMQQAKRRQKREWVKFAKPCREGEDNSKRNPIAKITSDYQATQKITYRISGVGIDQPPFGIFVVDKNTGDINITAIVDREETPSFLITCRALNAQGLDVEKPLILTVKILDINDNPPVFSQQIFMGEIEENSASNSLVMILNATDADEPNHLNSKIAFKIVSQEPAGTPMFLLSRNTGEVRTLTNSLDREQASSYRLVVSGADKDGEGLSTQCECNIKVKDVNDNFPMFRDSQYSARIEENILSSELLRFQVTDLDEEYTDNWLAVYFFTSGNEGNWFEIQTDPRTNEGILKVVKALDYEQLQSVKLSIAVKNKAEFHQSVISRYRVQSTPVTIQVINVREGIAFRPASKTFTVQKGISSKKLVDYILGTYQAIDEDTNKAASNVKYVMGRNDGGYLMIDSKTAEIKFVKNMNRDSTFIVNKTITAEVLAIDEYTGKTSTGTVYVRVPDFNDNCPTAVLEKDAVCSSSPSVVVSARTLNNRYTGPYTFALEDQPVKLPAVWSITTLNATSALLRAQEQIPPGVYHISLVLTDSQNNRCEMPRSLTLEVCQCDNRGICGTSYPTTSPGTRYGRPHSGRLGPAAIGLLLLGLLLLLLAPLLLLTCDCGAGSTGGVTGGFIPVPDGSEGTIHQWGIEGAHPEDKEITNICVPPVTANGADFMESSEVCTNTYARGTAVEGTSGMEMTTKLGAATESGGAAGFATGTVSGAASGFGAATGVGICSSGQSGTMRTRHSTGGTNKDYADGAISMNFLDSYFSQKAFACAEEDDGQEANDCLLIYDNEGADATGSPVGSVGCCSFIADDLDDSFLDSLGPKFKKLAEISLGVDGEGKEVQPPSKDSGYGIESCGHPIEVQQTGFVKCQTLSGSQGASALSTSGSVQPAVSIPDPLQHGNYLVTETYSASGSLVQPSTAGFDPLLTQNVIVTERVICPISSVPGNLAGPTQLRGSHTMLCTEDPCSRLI
NALP3 yeast inh: NALP3 inflammasome inhibitors in reconstituted yeast, primary screen, luminescence, uHTS. Yeast reconstituted NLRP3/ASC/caspase-1, beta-gal luminescence, 24 h. inhibition, % at 10 µM. actives 0.39% (n = 330,000). AID 2825, 2010;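 active means inhibition of 50% or more; inactive means inhibition below 50%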;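 further: plate controls were induced DMSO wells for no effect and uninduced yeast grown without galactose for full effect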
PolyA inh: polyadenylation inhibitors in yeast reporter cells, primary screen, luminescence, S. cerevisiae; activity score, % at 12 µM; AID 1875, 2009; actives 0.02% (n = 300,000); S. cerevisiae SKY197-pL101 polyadenylation reporter, beta-gal luminescence; efflux-impaired pdr1/pdr3 knockout yeast; score 100 = 6 SD above DMSO;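 active means lowest replicate activity score at least 50, where 100 means six control SD above control mean; inconclusive means lowest score under 50 but half or more replicates reach 50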;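 further: yeast exposed to compound for 9 h at 30 °C; higher score means more reporter readthrough which indicates perturbed polyadenylation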
Arr AP2 block: inhibitors of beta-arrestin/AP2 binding, primary screen, biochemical, GPCR trafficking, flow cytometry; beta-arrestin 1 C-terminal peptide binding to AP2 beta2-adaptin appendage (human); FITC-arrestin peptide / GST-AP2 beads; AP2 beta2 appendage carries R879A mutation; inhibition, % at 10 µM; actives 0.31% (n = 340,000);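 active means inhibition above a set limit, near 3 SD of compounds lacking own fluorescence, cut at about 54% in these data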;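 further: plate controls were DMSO wells for no effect and 5 µM unlabelled arrestin peptide for full effect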
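System: GST-AP2 R879A glutathione beads | Also added: FITC-arrestin peptide, 50 nM | Times: 12 min plus 1 h, RT | Signal: Bead flow cytometry, FITC channel | Buffer or medium: PBS with 0.05% Tween 20 and 0.1% BSA | Read-out basis: Percent drop in bead-associated FITC signal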
ALR inh: inhibitors of human ALR sulfhydryl oxidase, primary screen, biochemical, H2O2 detection, HRP-luminol luminescence, single point; FAD-linked sulfhydryl oxidase ALR (Homo sapiens), P55789; purified ALR, DTT oxidation; inhibition, % (no concentration beside the values); actives 3.8% (n = 290,000); AID 485317, 2010;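 active means mean replicate inhibition above about 79%, with every replicate also reaching it, limit read from the data; inconclusive means only one of the two criteria met; inactive means mean below limit and not every replicate reaching it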
* marks the source's active call; other numbers are inactive results; ? = inconclusive; . = no result given; ! = not active in a repeat. Hits are enriched below; roughly 4.6% of the tested compounds scored in any of these assays.

SMILES	NALP1 inh	Pemphigus Ab inh	NALP3 yeast inh	PolyA inh	Arr AP2 block	ALR inh
CCOc1ncccc1C(=O)NCC(c1ccco1)N1CCCCC1 (configuration not stated)	.	94	20	.	4	2
O=C(CSc1n[nH]c(-c2ccco2)n1)Nc1sc2c(c1C(=O)Nc1ccccc1)CCCC2	4	102	13	-14	24	98*
Cc1cc(C(=O)COC(=O)c2cccc(O)c2)c(C)n1C1CC1	.	100	8	.	3	4
COc1ccc(-c2nc(CSCC(=O)NCCCN3CCCC3=O)c(C)o2)cc1	22	99	-6	-3	-22	96*
COC(=O)c1ccc2nc(-c3cccc(N)c3)cn2c1	-17	.	10	-13	4	99*
Cc1cccc(C(=O)NCC(=O)Nc2ccc(S(=O)(=O)Nc3nc(C)cc(C)n3)cc2)c1	-5	96	8	23	-5	1
c1cn2c(NC3CCCCC3)c(-c3ccc(SC4CCCCC4)cc3)nc2cn1	.	125	11	3	14	.
CC#CCCCC(=O)Nc1cccc(C(=O)O)c1	13	103	12	0	16	90*
Cc1ccc(C(=O)OCc2nc3ccsc3c(=O)[nH]2)o1	.	98	-1	32	6	-5
O=S(=O)(c1cccc(Cn2nnc(-c3ccccc3)n2)c1)N1CCOCC1	.	.	16	.	-16	-4
COCCCN(CC(=O)O)S(=O)(=O)c1cccc(Cl)c1	24	103	19	0	-18	-19
CN1c2ccccc2C(O)=C(C(=S)Nc2ccc(F)c(Cl)c2)S1(=O)=O	31	104	9	-13	16	96*
Cc1ccc(NC(=O)Nc2ccc3c(c2)OCO3)nc1	6	6.9*	27	-12	-15	.
COc1ccc(C(C#N)=C2C=CC(=NO)C=C2)cc1	.	.	43	-31	-16	96*
CCC(CC)C(=O)Nc1nnc(S(=O)(=O)Nc2ccccc2C)s1	11	97	-10	-12	-1	.
Cc1csc(NC(=O)CSc2ccc3nnc(CCNS(=O)(=O)c4ccccc4)n3n2)n1	36	100	4	1	1	12
c1cnc2nc3c4ccccc4c4ccccc4c3nc2c1	.	78*	.	.	16	.
Cc1ccc(NC(=O)COC(=O)C2=NNC(=O)CC2)c(Br)c1	.	98	6	.	-5	.
O=C(CCS(=O)(=O)c1ccccc1)NNC(=O)CSc1ccccc1F	.	.	13	.	0	1
O=C(O)c1ccc2c(c1)C(=O)N(Cc1ccc3c(c1)OCO3)C2=O	-16	95	-8	6	5	87*
CCn1c(SCC(=O)Nc2nc(C)c(C)s2)nnc1-c1cccs1	8	105	26	0	23	6
Cc1ccc2c(c1)CCCN2CC(=O)N(C)c1c(N)n(Cc2ccccc2)c(=O)[nH]c1=O	.	126	-6	.	15	91*
C=C(CCC(=O)c1ccccc1)C(=O)c1ccccc1	18	98	.	-2	.	97*
O=c1cc(CSc2nc(NCc3ccccc3)c3ccccc3n2)nc2ccc(Cl)cn12	29	109	-3	-13	6	51
